4 molecules from paper PMC3947748 (Journal of biomolecular screening, 2010) can be followed below.

For test [1], the target named is T1, Nek2 (Homo sapiens, UniProt P51955).
T1 sequence (P51955 1-445): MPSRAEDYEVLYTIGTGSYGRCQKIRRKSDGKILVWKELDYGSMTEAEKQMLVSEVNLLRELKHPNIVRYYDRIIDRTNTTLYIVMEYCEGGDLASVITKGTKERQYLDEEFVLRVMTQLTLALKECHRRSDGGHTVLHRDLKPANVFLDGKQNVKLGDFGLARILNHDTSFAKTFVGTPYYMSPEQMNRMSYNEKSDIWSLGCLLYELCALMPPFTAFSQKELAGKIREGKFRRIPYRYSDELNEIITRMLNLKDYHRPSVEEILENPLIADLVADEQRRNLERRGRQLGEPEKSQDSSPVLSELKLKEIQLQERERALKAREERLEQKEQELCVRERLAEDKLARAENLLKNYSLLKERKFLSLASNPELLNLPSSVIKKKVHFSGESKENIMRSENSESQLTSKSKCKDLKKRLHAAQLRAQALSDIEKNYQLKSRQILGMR
The experiment in a line: FlashPlate radiometric proximity assay of Nek2 kinase activity. The format is biochemical.

Test [2] concerns the target T1, Nek2. In words: Filter assay of Nek2 kinase activity. The format is biochemical.
The next test has as its system U2OS:GFP-Nek2A cells. The experiment in a line: Manual immunofluorescence assay of Nek2A-induced centrosome splitting. The conditions noted are these: doxycycline-induced cells; 0.5, 5 and 50 μM; 24 hours; γ-tubulin stain. The format is cell-based, human. In a few lines: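 Tetracycline-inducible stable U2OS:GFP-Nek2A cells were induced with doxycycline together with test compound (0.5, 5, 50 μM) or DMSO (2%) for 24 h. Cells were fixed and stained for γ-tubulin and DNA for indirect immunofluorescence. The percentage of interphase cells with centrosomes more than 2 μm apart was scored. Three repeat experiments, standard deviations; Student's t-test versus DMSO.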

Another test has as its target T2, Aurora A (Homo sapiens, UniProt O14965).
T2 sequence (O14965 1-403): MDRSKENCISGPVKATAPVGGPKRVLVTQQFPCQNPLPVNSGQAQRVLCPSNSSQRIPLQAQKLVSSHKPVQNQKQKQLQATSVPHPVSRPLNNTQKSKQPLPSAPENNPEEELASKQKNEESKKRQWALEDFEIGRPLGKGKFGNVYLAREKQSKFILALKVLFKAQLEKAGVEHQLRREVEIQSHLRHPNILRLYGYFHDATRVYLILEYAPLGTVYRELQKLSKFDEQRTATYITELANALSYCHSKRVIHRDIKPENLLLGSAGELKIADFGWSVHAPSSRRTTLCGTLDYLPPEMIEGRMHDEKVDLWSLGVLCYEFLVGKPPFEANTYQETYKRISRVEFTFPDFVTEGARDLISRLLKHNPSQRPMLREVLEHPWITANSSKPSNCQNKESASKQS
The experiment in a line: Kinase specificity assay. Type of test: biochemical.

Another test has as its target Nek6 (Homo sapiens, UniProt Q9HC98). The experiment in a line: Kinase specificity assay. Type of test: biochemical.
The target in another test is Nek7 (Homo sapiens, UniProt Q8TDX7). The experiment in a line: Kinase specificity assay. The format is biochemical.
The target in a further test is Cdk1/Cyclin B (Homo sapiens, UniProt P06493). In words: Kinase specificity assay. Type of test: biochemical.
A further test has as its system HeLa cells. In words: Growth inhibition assay. Type of test: cell-based. The conditions noted are these: Homo sapiens, 72 h, read-out: Growth inhibition GI50, HeLa. In a few lines: (§1)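 Cells cultured as previously described, seeded at […], then given test compound in DMSO over a concentration range, or DMSO alone (1-2% final), after 24 h. Incubation 72 h.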

The next test concerns U2OS cells. The experiment in a line: Growth inhibition assay. The format is cell-based. The conditions noted are these: Homo sapiens, 72 h, read-out: Growth inhibition GI50, U2OS. Put shortly:
as §1

Like-named read-outs stand apart in the source and are kept apart here.

Nek6, sequence (Q9HC98 whole entry, species assumed): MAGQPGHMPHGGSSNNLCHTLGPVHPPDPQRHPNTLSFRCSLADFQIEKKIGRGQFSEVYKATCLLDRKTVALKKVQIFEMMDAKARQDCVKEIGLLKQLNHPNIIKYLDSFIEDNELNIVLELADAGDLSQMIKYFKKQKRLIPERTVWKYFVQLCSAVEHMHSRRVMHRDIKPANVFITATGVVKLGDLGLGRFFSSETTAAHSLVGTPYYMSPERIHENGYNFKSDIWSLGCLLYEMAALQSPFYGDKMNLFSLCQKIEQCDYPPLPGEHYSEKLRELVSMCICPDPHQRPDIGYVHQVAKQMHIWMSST
Cdk1/Cyclin B, sequence (P14635 whole entry): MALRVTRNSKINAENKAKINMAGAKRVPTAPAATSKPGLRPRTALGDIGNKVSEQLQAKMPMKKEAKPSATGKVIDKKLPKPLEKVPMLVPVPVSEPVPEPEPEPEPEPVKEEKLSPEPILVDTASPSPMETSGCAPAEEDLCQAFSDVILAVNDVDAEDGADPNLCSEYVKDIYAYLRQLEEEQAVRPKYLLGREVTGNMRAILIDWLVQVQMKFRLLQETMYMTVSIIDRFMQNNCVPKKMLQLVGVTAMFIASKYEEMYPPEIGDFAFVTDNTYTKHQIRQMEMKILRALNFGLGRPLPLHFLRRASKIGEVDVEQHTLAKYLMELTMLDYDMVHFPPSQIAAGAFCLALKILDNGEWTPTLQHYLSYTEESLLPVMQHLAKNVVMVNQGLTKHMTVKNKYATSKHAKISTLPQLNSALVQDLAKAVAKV
Cdk1/Cyclin B, sequence (P06493 whole entry): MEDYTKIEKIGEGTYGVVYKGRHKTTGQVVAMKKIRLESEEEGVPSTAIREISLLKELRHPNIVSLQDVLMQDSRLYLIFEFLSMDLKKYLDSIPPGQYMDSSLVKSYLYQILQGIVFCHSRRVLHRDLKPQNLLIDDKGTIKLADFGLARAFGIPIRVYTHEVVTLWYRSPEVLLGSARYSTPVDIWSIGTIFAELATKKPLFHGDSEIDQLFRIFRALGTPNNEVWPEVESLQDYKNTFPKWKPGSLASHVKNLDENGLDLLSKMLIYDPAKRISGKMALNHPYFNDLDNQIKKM
Nek7, sequence (Q8TDX7 whole entry, species assumed): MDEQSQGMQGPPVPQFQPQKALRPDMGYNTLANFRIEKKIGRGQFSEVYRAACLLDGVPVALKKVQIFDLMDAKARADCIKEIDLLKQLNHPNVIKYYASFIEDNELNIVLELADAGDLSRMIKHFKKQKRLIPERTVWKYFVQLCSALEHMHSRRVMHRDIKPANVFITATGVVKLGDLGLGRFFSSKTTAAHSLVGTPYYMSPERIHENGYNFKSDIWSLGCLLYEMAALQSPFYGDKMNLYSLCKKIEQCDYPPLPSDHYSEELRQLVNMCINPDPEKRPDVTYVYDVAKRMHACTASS

`O=c1cc(N2CCOCC2)oc2c(-c3ccccc3)cccc12` [LY294002]: at Nek2 [1], the “Nek2 inhibition, FlashPlate (result in words)” value was “inactive”. Moreover, at Nek2 [2], the “Nek2 inhibition, filter assay (result in words)” value was “inactive”.
`Oc1ccc(Nc2nc(OCC3CCCCC3)c3[nH]cnc3n2)cc1` [NU6120, 6-cyclohexylmethoxy-2-(4′-hydroxyanilino)purine]: the “Effect on Nek2A-induced centrosome splitting (manual scoring, split >2 μm)” value with U2OS:GFP-Nek2A cells was “had no effect on splitting”.
A word on the inhibition: it is the relative decrease from the control value, in per cent. As for `CN[C@@H]1C[C@H]2O[C@@](C)([C@@H]1OC)n1c3ccccc3c3c4c(c5c6ccccc6n2c5c31)C(=O)NC4` [Staurosporine, staurosporine], the “Hill slope of Nek2 inhibition” value on Nek2 [1] (data not shown) is approximately 1.0. Moreover, the inhibition at 25 µM is 59 ± 18% on Nek2 [1] (read-out: Inhibition of Nek2 activity at 25 μM, entire screen) and 61.2 ± 2.4% on Nek2 [1] (read-out: Inhibition of Nek2 activity at 25 μM, typical batch).
The term IC50 denotes the point on the concentration scale where inhibition reaches its midpoint. High values mean weaker potency in that assay, low ones greater potency in that assay. By GI50 is commonly meant the concentration at which growth is held to half of that of the control. Regarding `COC[C@H]1OC(=O)c2coc3c2[C@@]1(C)C1=C(C3=O)[C@@H]2CCC(=O)[C@@]2(C)C[C@H]1OC(C)=O` [Wortmannin], the IC50 against Aurora A, against Nek6, on Nek7 and on Cdk1/Cyclin B was more than 400 µM in each case. The results for the 50% growth inhibitory concentration (GI50) in the test on HeLa cells and in the test on U2OS cells were 15 µM and 23.7 µM, respectively.
